EBNA-1 inhibitor – blocks EBNA-1 binding to DNA | EBNA-1 DNA binding, fluorescence polarization | inhibition, % at 14.8 µM | hit rate 0.34% among 300,000 | AID 1950; in the data active = inhibition above about 28%
SUMO HTRF inh – SUMOylation inhibition | inhibition, % at 35 µM | hit rate 0.36% among 290,000 | HTRF SUMOylation assay, SAE1/SAE2 + UBC9, in vitro; in the data active = inhibition above about 50%, passing the limit was not always enough
Target sequence (P63279 whole entry, looked up): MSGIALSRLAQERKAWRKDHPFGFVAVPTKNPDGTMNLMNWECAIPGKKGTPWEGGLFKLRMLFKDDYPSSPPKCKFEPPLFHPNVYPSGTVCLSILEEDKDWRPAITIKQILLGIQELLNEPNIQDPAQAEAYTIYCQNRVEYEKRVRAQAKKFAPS
NS3 helicase inh – inhibitors of Hepatitis C virus NS3 helicase. NS3 helicase DNA unwinding, Cy5 molecular beacon fluorescence. inhibition, % at 10.9 µM. hit rate 0.56% among 290,000. AID 1800;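 active = inhibition above the mean of all tested compounds plus 3 SD, set per campaign, cut at about 35% in these data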
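Compound dosing – single dose, 10.9 µM nominal final, DMSO 0.8% final · System – NS3 helicase fragment of HCV · Buffer or medium – MOPS pH 6.5, MgCl2, DTT, Tween20, BSA · Signal – Cy5 beacon fluorescence read at start and 1 h · Also added – annealed dual-labelled DNA beacon duplex, ATP-started · Schedule – 1 h at 25 °C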
ZTA counter – ZTA (EBV) inhibition in EBNA-1 counter-screen | hit rate 0.15% among 320,000 | P03206 | ZTA-DNA binding, fluorescence polarization | AID 2234 | inhibition, % at 11 µM; in the data active = inhibition above about 33%
Target sequence (P03206 whole entry, looked up): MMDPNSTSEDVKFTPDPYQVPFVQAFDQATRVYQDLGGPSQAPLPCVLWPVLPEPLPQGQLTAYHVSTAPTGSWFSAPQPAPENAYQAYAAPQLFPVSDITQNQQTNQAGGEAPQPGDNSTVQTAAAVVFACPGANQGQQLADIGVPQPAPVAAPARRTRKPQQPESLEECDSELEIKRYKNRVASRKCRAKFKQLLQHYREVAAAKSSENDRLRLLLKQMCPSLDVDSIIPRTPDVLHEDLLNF
core dimer inh – HCV core protein dimerization inhibition; TR-FRET GST/Flag-core106 dimerization, 1536-well; AID 1899; hit rate 0.33% among 300,000; inhibition, % at 5 µM;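 active = inhibition above the mean of all tested compounds plus 3 SD, set per screening campaign, cut at about 45% in these data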
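System: GST-tagged and Flag-tagged HCV core protein residues 1-106 / Input: core106 proteins, GST 13.5 nM and Flag 17 nM / Buffer or medium: KF-containing HEPES buffer, pH 7.45, DTT, CHAPS, BSA / Probe or stimulus: Eu-anti-GST and XL665-anti-Flag labelled anti-tag antibodies / Schedule: 4 h, 22.5 °C incubation / Technique: TR-FRET 671 and 617 nm emission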
NS3 hel confirm – HCV NS3 helicase inhibition, confirmation assay; shares compounds with NS3 helicase inh; NS3 helicase DNA unwinding, Cy5 molecular beacon fluorescence; inhibition, % at 10.9 µM; hit rate 31% among 1,600;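 active = inhibition above the mean of all tested compounds plus 3 SD, cutoff set per campaign, cut at about 36% in these data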
DNA FID counter – displaces DNA intercalator in HCV helicase counter-screen. shares compounds with NS3 helicase inh. DNA fluorescent intercalator displacement, fluorescence. inhibition, % at 7.9 µM. hit rate 4% among 1,600. AID 1945; in the data active = inhibition above about 37%;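 also: higher means more displacement of ethidium bromide from the DNA hairpin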
Large screens that a line does not name were inactive (follow-up assays come after a bar, where shown). Compounds with a hit are over-represented: about 1.4% of the library has one in this group of screens.

O=C(NCCCn1ccnc1)C(Cl)(Cl)Cl	none
CCc1ccc(N2C(=O)NC(=O)/C(=C\C=C\c3ccco3)C2=O)cc1	none
CCOP(=S)(OCC)Oc1nc(Cl)c(Cl)cc1Cl	none (no result: EBNA-1 inhibitor, SUMO HTRF inh, NS3 helicase inh, core dimer inh)
CC(C)CN1CCN(Cc2ccc(C(F)(F)F)cc2)CC1CCO (configuration not stated)	none
N#Cc1cc2c(nc1SCC(=O)Nc1cc(Cl)cc(Cl)c1)C1CCN2CC1	none
O=C(NCCN1CCCCC1)c1ccc(Cl)nc1Cl	none
CC(C)c1ccc(-n2c(O)c(/C=N/NC(=O)c3ccccc3O)c(=O)[nH]c2=S)cc1	SUMO HTRF inh 65.6, NS3 helicase inh 74.2 | NS3 hel confirm 74.0 | DNA FID counter inactive
N#C/C(=C(/O)c1ccc(S(=O)(=O)N(CCCl)CCCl)cc1)c1nc2ccccc2[nH]1	SUMO HTRF inh 52.9
CN(C)[C@@H]1C(=O)C(C(N)=O)=C(O)[C@@]2(O)C(=O)C3=C(O)c4c(O)ccc(Cl)c4[C@@](C)(O)C3C[C@@H]12 (some centres not stated)	none (no result: EBNA-1 inhibitor, ZTA counter, core dimer inh)
OCC[n+]1c2ccccc2nc2ccc(N3CCOCC3)cc21	EBNA-1 inhibitor 84.4, ZTA counter 115.0
Cc1cccn2c(NCC3CCCO3)c(C(C)C)nc12 (configuration not stated)	none
CN1CCN(c2ccc3nccnc3c2)CC1	SUMO HTRF inh 58.4
CCCCn1c(NC(=O)c2ccc(Br)o2)c(C(=O)OCC)c2nc3ccccc3nc21	SUMO HTRF inh 100.0
O=C1NC(=O)C(=Cc2coc3ccccc3c2=O)C(=O)N1	none
COc1ccc2c(c1)NP(=S)(Oc1ccccc1)N2 (configuration not stated)	SUMO HTRF inh 52.8
CCOC(=O)CC1=C(C(=O)OCC)C2(C(=O)N1CC(=O)OC)C(C#N)=C(N)Oc1ccccc12 (configuration not stated)	none
COc1cccc(N2C(=O)CC(=O)NC2=O)c1	none
CCCCn1c(N)c(C(=O)NCCN2CCOCC2)c2nc3ccccc3nc21	none
O=C(O)Cn1cc(/C=C2\C(=O)NC(=O)N(c3ccc(Br)cc3)C2=O)c2ccccc21	NS3 helicase inh 49.0 | NS3 hel confirm inactive | DNA FID counter inactive
COc1cccc(-n2c(=S)[nH]c3ccccc3c2=O)c1	none
C=CCn1c(O)c(C(CC)=Nc2ccc3c(c2)CCC3)c(=O)[nH]c1=O	none
NNC(=O)CN1C(=O)CN=C(c2ccccc2)c2cc(Br)ccc21	NS3 helicase inh 53.7 | NS3 hel confirm inactive | DNA FID counter inactive
Cc1cccc(N2C(=O)NC(=O)/C(=C\c3ccc4c(c3)CCCN4Cc3ccccc3)C2=O)c1	none
Cc1cc(C)cc(N2C(=O)NC(=O)/C(=C\C=C\c3ccco3)C2=O)c1	NS3 helicase inh 53.5 | NS3 hel confirm inactive | DNA FID counter inactive
Cc1ccc(N2C(=O)CC(=O)NC2=O)cc1Cl	NS3 helicase inh 45.3 | NS3 hel confirm inactive | DNA FID counter inactive
COc1cc(OC)c2c(c1)OCC1CON(C)C21 (configuration not stated)	none
Cc1cc2c(C(C)C)c(O)c(O)c(C=O)c2c(O)c1-c1c(C)cc2c(C(C)C)c(O)c(O)c(C=O)c2c1O	SUMO HTRF inh 94.9, NS3 helicase inh 36.8 (no result: EBNA-1 inhibitor, ZTA counter, core dimer inh)
COC(=O)C1=C(c2ccc(C(C)=O)cc2)C[C@@H]2CC[C@H]1N2C(=O)NC1Cc2ccccc2C1	none (no result: EBNA-1 inhibitor, SUMO HTRF inh, NS3 helicase inh, core dimer inh)
CC1(C)CC[C@]2(C)CC[C@]3(C)C4C[C@@H]5OO[C@@]6(O5)C(CCCC6(C)C)[C@]4(C)CC[C@@]3(C)C2C1 (some centres not stated)	none (no result: SUMO HTRF inh, NS3 helicase inh)
O=C1NC(=O)C(=Cc2cc3c(cc2[N+](=O)[O-])OCO3)C(=O)N1	SUMO HTRF inh 98.6
CN(C)[C@@H]1C(=O)C(C(N)=O)=C(O)[C@@]2(O)C(=O)C3=C(O)c4c(O)cccc4[C@@](C)(O)[C@H]3C[C@@H]12	core dimer inh 52.1 (no result: SUMO HTRF inh, NS3 helicase inh)
O=C1NC(=O)N(c2ccccc2)C(=O)/C1=C\c1ccc([N+](=O)[O-])o1	ZTA counter 41.5
C=C1C(=O)O[C@@H]2C[C@@H](C)[C@H]3C=CC(=O)[C@]3(O)C[C@@H]12	core dimer inh 46.6 (no result: NS3 helicase inh)
Cc1ccc2c(c1Cl)NC(C(=O)O)C1CC(Sc3ccccc3[N+](=O)[O-])C(Cl)C21 (configuration not stated)	core dimer inh 66.3
O=S(=O)(c1ccccc1)N1CN2CCN(C2)C1	none
CN(C)C1C(=O)C(C(N)=O)=C(O)C2(O)C(=O)C3=C(O)c4c(O)cccc4C(C)(O)C3CC12 (configuration not stated)	NS3 helicase inh 42.5 | NS3 hel confirm inactive | DNA FID counter inactive
CN1CCc2cc3c(c4c2C1Cc1ccccc1-4)OCO3 (configuration not stated)	NS3 helicase inh 44.3 | NS3 hel confirm inactive | DNA FID counter 82.2
COc1ccc(C(C)=O)cc1Cc1c(O)[nH]c(=S)[nH]c1=O	none
CCC(C)N1C(=O)/C(=C/c2ccc3c(c2)CCN3CCCCl)C(=O)NC1=S (configuration not stated)	core dimer inh 71.5
CCOc1cc(-c2nc3c(C)cccn3c2NCC2CCCO2)ccc1O (configuration not stated)	SUMO HTRF inh 52.1
Cc1cc(C=C2C(=O)NC(=O)NC2=O)c(C)n1-c1ccc2c(c1)OCO2	none
O=C1NC(=O)N(CCC2=CCCCC2)C(=O)/C1=C/c1cccs1	none
Cc1ccc(N2C(=O)NC(=O)/C(=C/c3ccoc3)C2=O)cc1	SUMO HTRF inh 55.5 (no result: EBNA-1 inhibitor, ZTA counter, core dimer inh)
COc1cc(/C=C/c2nc3ccccc3c(=O)n2-c2cccc(O)c2)ccc1O	SUMO HTRF inh 51.3
CCOc1cccc(N2C(=O)CC(=O)NC2=O)c1	NS3 helicase inh 59.2 | NS3 hel confirm inactive | DNA FID counter inactive
C[n+]1c(-c2ccccc2)c2cc(N)ccc2c2ccc(N)cc21	SUMO HTRF inh 100.8
Cc1cc(C=C2C(=O)NC(=S)NC2=O)c(C)n1-c1ccc2c(c1)OCO2	SUMO HTRF inh 78.6
Clc1ccc(OCC#CCN2CCCC2)cc1	none
C=CCn1c(O)c(C(CC)=Nc2ccc(N(C)C)cc2)c(=O)[nH]c1=O	EBNA-1 inhibitor 126.8, ZTA counter 137.6
O=C(N/N=C/c1c(O)n(C2CCCCC2)c(=S)[nH]c1=O)c1ccccc1O	none (no result: SUMO HTRF inh)
COC(=O)C1=C(c2ccc(OC)c(OC)c2)C[C@@H]2CC[C@H]1N2C(=O)NCCOc1ccc(OC)cc1	none (no result: EBNA-1 inhibitor, SUMO HTRF inh, NS3 helicase inh, core dimer inh)
O=C1NC(=O)C(=C/C=C/c2coc3ccc(Br)cc3c2=O)C(=O)N1	NS3 helicase inh 48.0
Cc1ccc(N2C(=O)NC(=O)/C(=C/C=C/c3ccco3)C2=O)cc1	NS3 helicase inh 39.4 | NS3 hel confirm inactive | DNA FID counter inactive
COC(=O)C1=C(c2cccc(C#N)c2)C[C@@H]2CC[C@H]1N2C(=O)N1CCc2cc(OC)c(OC)cc2C1	none (no result: EBNA-1 inhibitor, SUMO HTRF inh, NS3 helicase inh, core dimer inh)

Bioassay records from PubChem BioAssay.
